Measured values reported in ChEMBL document CHEMBL1156500, “Characterization of the metabolic activation of hepatitis C virus nucleoside inhibitor beta-D-2'-Deoxy-2'-fluoro-2'-C-methylcytidine (PSI-6130) and identification of a novel active 5'-triphosphate species” (J Biol Chem, 2007).
The source made the active and inactive calls. No cut-off for these calls is given here.

Experiments:
Hepatitis C virus [1] = assay: Antiviral activity against HCV 1b Con1 in 2209-23 cells after 72 hrs by luciferase based replicon assay; assay type: functional, organism-based, Hepacivirus hominis; settings: genotype 1b Con 1, 2209-23, 72 h
How it was run: (§1)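 Huh7-derived 2209-23 cells carrying a bicistronic genotype 1b Con1 subgenomic HCV replicon with a Renilla luciferase reporter of RNA replication. Cells were exposed to compound for 72 h, and dose-dependent reduction of luciferase activity was measured to give IC50.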

Hepatitis C virus [2] = assay: Antiviral activity against HCV 1b Con1 in 2209-23 cells upto 100 uM after 72 hrs by luciferase based replicon assay; assay type: functional, organism-based; settings: Hepacivirus hominis, genotype 1b Con 1; how it was run: as §1

## C[C@@]1(F)[C@H](O)[C@@H](CO)O[C@H]1n1ccc(=O)[nH]c1=O
Hepatitis C virus [1]
  IC50: > 100 µM
Hepatitis C virus [2]
  Activity: inactive
